Screening data as filed in PubChem BioAssay.
Shown are actives, neighbours in structure and some others; about 2.2% of the full set was active somewhere.
eIF4H inh = inhibitors of RNA binding by human eIF4H | inhibition, % at 35 µM | 0.94% of 290,000 active | eIF4H fluorescence polarization binding assay | Q15056;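 further: calls also rest on retests at 20 µM and on dose response follow-up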
VIM-2 inh = blocks Pseudomonas aeruginosa VIM-2 metallo-beta-lactamase; purified VIM-2, nitrocefin hydrolysis, epi-absorbance fluorescence; inhibition, % at 5.6 µM; 0.89% of 290,000 active; AID 1527;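 active means inhibition above the mean of all tested compounds plus 3 SD, cutoff set per screening run, cut at about 7.5% in these data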;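 further: red hydrolysis product quenches plate fluorescence so inhibitors raise well fluorescence; 0% = enzyme with DMSO and 100% = DMSO without enzyme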
PABP polyA inh = PABP-poly(A) binding inhibition. 1% of 290,000 active. calls only at 35 µM. PABP-poly(A) RNA binding, fluorescence polarization;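 further: calls also rest on retests at 20 µM and on dose response follow-up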
Target sequence (P11940 whole entry, looked up): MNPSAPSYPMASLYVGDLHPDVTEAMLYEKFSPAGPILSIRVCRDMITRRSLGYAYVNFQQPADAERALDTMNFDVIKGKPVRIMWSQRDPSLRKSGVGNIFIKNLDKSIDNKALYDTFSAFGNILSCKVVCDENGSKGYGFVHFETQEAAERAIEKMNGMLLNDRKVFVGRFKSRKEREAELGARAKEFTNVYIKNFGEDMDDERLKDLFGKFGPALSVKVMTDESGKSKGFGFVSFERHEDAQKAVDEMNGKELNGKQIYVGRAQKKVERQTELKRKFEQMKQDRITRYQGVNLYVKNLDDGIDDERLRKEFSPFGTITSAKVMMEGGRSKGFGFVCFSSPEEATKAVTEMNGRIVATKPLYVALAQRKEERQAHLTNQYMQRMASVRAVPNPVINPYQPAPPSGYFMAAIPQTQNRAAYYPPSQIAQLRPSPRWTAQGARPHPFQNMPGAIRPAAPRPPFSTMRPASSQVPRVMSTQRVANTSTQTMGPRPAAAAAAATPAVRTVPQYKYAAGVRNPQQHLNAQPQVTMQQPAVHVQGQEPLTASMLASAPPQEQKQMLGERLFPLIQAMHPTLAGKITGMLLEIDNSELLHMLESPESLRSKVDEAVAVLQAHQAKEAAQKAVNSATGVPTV
IMP-1 inh = inhibitors of Pseudomonas aeruginosa IMP-1 metallo-beta-lactamase. 0.45% of 290,000 active. purified IMP-1, nitrocefin hydrolysis, epi-absorbance fluorescence. inhibition, % at 5.6 µM;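 active means inhibition above the mean plus 3 SD of all compounds in the same screening run, cut at about 4.5% in these data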;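 further: 0% = IMP-1 with DMSO and 100% = DMSO wells lacking enzyme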
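Assay system: purified recombinant IMP-1 beta-lactamase. Input: IMP-1 0.2 nM before substrate addition. Buffer or medium: Zinc- and detergent-supplemented HEPES buffer, pH 7.1. Schedule: 25 °C, 15 min preincubation, 25 min reaction. Signal: Epi-absorbance fluorescence, 480 nm excitation, 530 nm emission. Evaluation: percent inhibition from optical density relative to buffer-blank wells.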
PABP1 MLLE inh = inhibitors of microRNA-mediated deadenylation, human PABP1 MLLE binding. GST-MLLE / FITC-PAM2 fluorescence polarization. AID 588489. inhibition, % at 20 µM. 0.36% of 360,000 active; in the data active means inhibition above about 35%, passing the limit was not always enough;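 further: plate controls were DMSO wells with GST-MLLE for no effect and wells lacking GST-MLLE protein for full effect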
An asterisk follows results filed as active; i = inactive; u = inconclusive; x = not tested or not shown; + = active, no number; ! = a repeat was not active. Unless noted, how the calls were made is not given here.

SMILES	eIF4H inh	VIM-2 inh	PABP polyA inh	IMP-1 inh	PABP1 MLLE inh
O=C(CN1C(=O)/C(=C/c2ccco2)SC1=S)NC1CCS(=O)(=O)C1 (stereo unspecified)	74*	-2	+	5.6*	26
COc1ccc([N+](=O)[O-])cc1/C=N/NC(=O)CNC(=O)C(c1ccccc1)c1ccccc1	84*	-2	+	-2	-3
CC(C)(C)c1cc[n+](C2=C([O-])c3ccccc3C(=O)/C2=N\S(=O)(=O)c2cccs2)cc1	10	3	i	7.0*	8
O=C(CSc1nccn(-c2ccc(Br)cc2)c1=O)NC1CCCC1	x	x	x	x	45*
O=C(CCc1ccc(S(=O)(=O)N2CCOCC2)cc1)N/N=C/c1ccc(O)c(O)c1O	96*	-3	+	-3	33
O=C(C[C@H]1C[C@H](C(=O)N2CCOCC2)[C@@]2(CCC3CCCC3)c3[nH]c4ccc(Cl)cc4c3CCN2C1=O)NCCCn1ccnc1	x	x	x	x	13
Cc1cc2oc(=O)cc(CN3CCN(Cc4ccccc4)CC3)c2cc1O	0	-1	i	-2	8
CN(C)c1ccc(NC(=O)CSc2nnc(-c3ccco3)c(-c3ccco3)n2)cc1	93*	4	+	-2	25
Cc1cccc(C(=O)O)c1O	x	x	x	x	2
CCOC(=O)/C(N=Nc1sc(C(=O)OCC)c(C)c1C(=O)OCC)=C(\C)O	-5	1	i	-2	x
CNc1c(NS(=O)(=O)c2ccc(Br)cc2)c(=O)oc2ccccc12	-10	-2	i	-3	9
COc1cc(/C=C2\S/C(=N/S(=O)(=O)Cc3ccccc3)NC2=O)c([N+](=O)[O-])cc1OC	1	-1	i	-1	23
O=C(CSC1=Nc2ccccc2C2=NC(CC(=O)NC3CCCCC3)C(=O)N12)NCc1ccco1 (stereo unspecified)	u	2	u	3	49*
CN1C(=O)c2ccccc2NC(=O)[C@]12O[C@@H]2c1cccc(O)c1	88*	x	i	x	4
COc1ccc(NC(=O)COC(=O)c2cc(=O)c3ccccc3o2)cc1OC	x	x	x	x	0
CCN(CC)S(=O)(=O)c1ccc(OCC2CCCCO2)c([N+](=O)[O-])c1 (stereo unspecified)	-7	-1	i	-2	-4
CCc1ccc(NC(=O)Cn2nc(C)n3cccc3c2=O)cc1	-16	-4	i	-4	3
CCn1c(C)[n+](CC)c2ccc(C(=O)N(C)c3ccccc3)cc21	-4	-4	+	0	-113
Cc1nc(-c2ccc(F)cc2)c(CC(=O)N2CCN(S(=O)(=O)c3cccc([N+](=O)[O-])c3)CC2)s1	x	x	x	x	-38
N=c1c(C(=O)NCc2ccco2)cc2c(=O)n3ccccc3nc2n1Cc1ccccc1	77*	2	+	-4	-19
Cc1c(NC(=O)C(C)OC(=O)/C=C/c2ccco2)c(=O)n(-c2ccccc2)n1C (stereo unspecified)	78*	-2	+	-1	0
COc1ccc2c(c1)c(=O)oc1cc(OCC(=O)NC3CCCCC3)ccc12	91*	-3	i	0	-13
O=c1[nH]c2ccccc2nc1/C=C/c1ccc(F)cc1	86	-2	+	-4	-69
CCOC(=O)Cn1nc(-c2ccccc2)c2ccccc2c1=O	7	1	i	5.2*	0
Cc1cc2ncn(S(=O)(=O)N3CCOCC3)c2cc1C	0	0	i	4.5*	6
SMILES	eIF4H inh	VIM-2 inh	PABP polyA inh	IMP-1 inh	PABP1 MLLE inh
Cn1nc(C(C)(C)C)cc1C(=O)Sc1cccc(Br)c1	-2	-1	i	-2	44*
COCCn1c(=N)c(S(=O)(=O)c2ccc(F)cc2)cc2c(=O)n3cccc(C)c3nc21	1	8.9*	i	-3	-5
Cc1ccc(NC(=O)CN(C)CC(=O)N(C)Cc2ccccc2)cc1	x	x	x	x	-2
O=C(NCc1cccnc1)c1cccc(S(=O)(=O)NCc2ccccc2)c1	x	x	x	x	13
CN(C)c1ccc(/C=C/C(=O)c2cccc(Br)c2)cc1	u	6	u	8.3*	i
CCOc1cc(Br)c(C(C)NC(=O)c2cccnc2)cc1OCC (stereo unspecified)	x	x	x	x	-1
CNc1ccc(Br)cc(C(=O)/C=C/c2ccc(OC)cc2OC)c1=O	40	-2	i	0	-46
CC(C)(C)c1ccc(-c2n[nH]c(=S)n2CC2CCCO2)cc1 (stereo unspecified)	4	0	i	-3	-8
CC(=O)Nc1ccc(S(=O)(=O)NCc2ccc(C(=O)NCc3ccc(Cl)cc3)cc2)cc1	-5	-2	i	-3	-21
CCOc1ccc(C(=O)NCC(c2cccs2)N(C)C)cc1OCC (stereo unspecified)	87*	-3	i	-5	0
CC[N+]1(CC)CC2CCC(C)(C1)C2(C)C (stereo unspecified)	8	-3	i	-2	-107
Cc1ccc(S(=O)(=O)Nc2ccc(Cl)cc2)cc1NC(=O)c1cc2c(s1)CCCC2	1	1	i	-3	-2
Cc1[nH]c2ccccc2c1C(=O)CSC(=S)N1CCOCC1	6	-3	i	-4	-6
COCCNc1c2c(c(C#N)c3nc4ccccc4n13)CCCC2	16	8	i	-4	-8
O=C(COC(=O)c1cccc(NS(=O)(=O)c2ccc(F)c(F)c2)c1)NC(=O)NC1CCCC1	85	-3	+	-3	-4
CCC(C)(C)C1CCC2(CC1)NC(=O)N(CC(=O)NCCc1c[nH]c3ccccc13)C2=O (stereo unspecified)	x	x	x	x	-6
COc1ccc(OCC(=O)Nc2ccccc2C(=O)N2CCOCC2)cc1	+	-2	+	-2	-11
S=c1[nH]nc(-c2cccnc2)n1/N=C/C=C/c1ccco1	96*	5	i	-2	-15
CCc1nnc(NC(=O)CSc2nc3[nH]ncc3c(=O)[nH]2)s1	-1	-3	i	-3	-3
CS(=O)(=O)NN1C(=O)c2ccccc2NC1c1cccc(O)c1 (stereo unspecified)	-2	1	i	-1	13
COc1cc(CNCc2ccccn2)ccc1OCc1ccc(Cl)c(Cl)c1	13	10*	i	-5	-6
CCN1CCc2c(sc(NC(=S)NC(=O)c3ccco3)c2C(N)=O)C1	85*	0	+	-2	-46
CCSC1=N/C(=C\c2ccc3c(c2)OCO3)C(=O)S1	-2	-1	i	-1	-14
CN(C)c1ccc(CNC(=O)/C=C/[C@H]2O[C@@H](n3ccc(=O)[nH]c3=O)[C@H](O)[C@@H]2O)cc1	x	x	x	x	-13
Cc1cccc(-n2c(C)cc(C=C3C(=O)c4ccccc4C3=O)c2C)c1	-1	-9	i	-3	-126
CNC(=S)NNC(=O)c1sccc1OCc1ccc(Cl)cc1Cl	-1	-3	i	-2	-86
CN(C)c1ccnc(Oc2ccc(C(C)(C)C)cc2)c1C#N	0	-4	i	-3	11
COc1cc(S(=O)(=O)NCC2(N3CCCCC3)CCCCC2)ccc1NC(C)=O	x	x	x	x	3
O=C(NCCCN1CCCC1=O)Nc1ccc(Br)cc1Cl	-12	1	i	-3	3
